Common to all, as to type: functional
One assay has as its system Human alphaherpesvirus 1. The experiment in a line: Antiherpetic activity against HSV-1. The settings on record: read-out: ED50 (the source's name). The gist of the method: (§1)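 Plaque-reduction assay on Vero cell monolayers infected with HSV-1 or HSV-2 (strain G). ED50 is the dose that cuts plaque number by 50%.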
A further assay deals with Lymphocytic cell line. The experiment in a line: Inhibition of growth of normal human lymphocytic cells. As to conditions: read-out: ID50 (the source's name).
The next assay deals with Human alphaherpesvirus 2. The experiment in a line: Antiherpetic activity against HSV-2. As to conditions: read-out: ED50 (the source's name). The procedure, abridged: as §1
The mark [1] stands for this setting: Homo sapiens, Lymphocytic cell line.

For the molecule `Nc1nc(=O)n([C@H]2O[C@@H](CO)[C@H](O)[C@H]2F)cc1Br`, the values for the EC50 with Human alphaherpesvirus 1 (Human alphaherpesvirus 1) and in the assay with Human alphaherpesvirus 2 (Human alphaherpesvirus 2) were 190 nM and 20 nM, respectively. Besides, in the assay with Lymphocytic cell line (setting [1]), the IC50 worked out at 5000 nM.
Take `Nc1nc(=O)n([C@@H]2O[C@H](CO)[C@@H](O)[C@H]2F)cc1I` (stereo in doubt; 3A): the EC50 in the assay with Human alphaherpesvirus 1 and with Human alphaherpesvirus 2 was 10 nM each time. Moreover, the IC50 with Lymphocytic cell line was found to be 8600 nM.
Regarding `Nc1ccn([C@@H]2O[C@H](CO)[C@@H](O)[C@@H]2Br)c(=O)n1`, the results for the EC50 in the assay with Human alphaherpesvirus 1 (Human alphaherpesvirus 1) and with Human alphaherpesvirus 2 (Human alphaherpesvirus 2) were 3200 nM and 4400 nM, respectively. The IC50 with Lymphocytic cell line (setting [1]) turned out to be 200 nM.
On the same counts, the results for `Cc1cn([C@@H]2O[C@H](CO)[C@@H](O)[C@@H]2Br)c(=O)nc1N` are more than 100000 nM, 26200 nM and 34000 nM.
Regarding `Cc1cn([C@@H]2O[C@H](CO)[C@@H](O)[C@@H]2Br)c(=O)[nH]c1=O`, the EC50 with Human alphaherpesvirus 1 (Human alphaherpesvirus 1) and with Human alphaherpesvirus 2 (Human alphaherpesvirus 2) was more than 100000 nM throughout. Besides, the IC50 in the assay with Lymphocytic cell line (setting [1]) came out at 8000 nM.
With `O=c1ccn([C@@H]2O[C@H](CO)[C@@H](O)[C@H]2F)c(=O)[nH]1`, the EC50 with Human alphaherpesvirus 1 (Human alphaherpesvirus 1) is 800 nM; in the assay with Human alphaherpesvirus 2 (Human alphaherpesvirus 2) it was 6000 nM. The IC50 in the assay on Lymphocytic cell line (setting [1]) was more than 100000 nM.
On to `Nc1nc(=O)n([C@@H]2O[C@H](CO)[C@@H](O)[C@@H]2Cl)cc1I`, for which the figures for the EC50 in the assay with Human alphaherpesvirus 1 (Human alphaherpesvirus 1) and with Human alphaherpesvirus 2 (Human alphaherpesvirus 2) were 3400 nM and 90 nM, respectively. Besides, the IC50 in the assay on Lymphocytic cell line (setting [1]) was 3500 nM.
In the case of `Nc1nc(=O)n([C@@H]2O[C@H](CO)[C@@H](O)[C@@H]2Br)cc1I`, the EC50 with Human alphaherpesvirus 1 (Human alphaherpesvirus 1) came to 9500 nM; in the assay with Human alphaherpesvirus 2 (Human alphaherpesvirus 2), 2200 nM. For the same molecule, the IC50 in the assay on Lymphocytic cell line (setting [1]) amounted to 200 nM.
On the same counts, the results for `O=c1[nH]c(=O)n([C@@H]2O[C@H](CO)[C@@H](O)[C@H]2F)cc1I` are 25 nM, 55 nM and 3300 nM.
On the same counts, the results for `O=c1[nH]c(=O)n([C@H]2O[C@@H](CO)[C@H](O)[C@H]2F)cc1Br` are 110 nM, 70 nM and 900 nM.
The corresponding values for `Cc1cn([C@@H]2O[C@H](CO)[C@@H](O)[C@@H]2Cl)c(=O)nc1N` are more than 100000 nM, 220 nM and 20000 nM.
`Nc1ccn([C@@H]2O[C@H](CO)[C@@H](O)[C@@H]2F)c(=O)n1`: the EC50 is 120 nM in the assay on Human alphaherpesvirus 1 (Human alphaherpesvirus 1) and 300 nM with Human alphaherpesvirus 2 (Human alphaherpesvirus 2). The IC50 with Lymphocytic cell line (setting [1]) was found to be 600 nM.
Take `Nc1nc(=O)n([C@@H]2O[C@H](CO)[C@@H](O)[C@H]2F)cc1I` (stereo in doubt; 9): the EC50 with Human alphaherpesvirus 1 amounted to 17900 nM; in the assay with Human alphaherpesvirus 2, 27400 nM. The IC50 in the assay on Lymphocytic cell line came out at 1900 nM.
Take `Cc1cn([C@@H]2O[C@H](CO)[C@@H](O)[C@@H]2Cl)c(=O)[nH]c1=O`: the EC50 with Human alphaherpesvirus 1 (Human alphaherpesvirus 1) and with Human alphaherpesvirus 2 (Human alphaherpesvirus 2) was more than 100000 nM in each case. Further, in the assay with Lymphocytic cell line (setting [1]), the IC50 is more than 100000 nM.
Turning to `Nc1nc(=O)n([C@@H]2O[C@H](CO)[C@@H](O)[C@@H]2Br)cc1Br`, the EC50 with Human alphaherpesvirus 1 (Human alphaherpesvirus 1) and in the assay with Human alphaherpesvirus 2 (Human alphaherpesvirus 2) was more than 100000 nM in each case. The IC50 in the assay on Lymphocytic cell line (setting [1]) was 4500 nM.
As for `Cc1cn([C@@H]2O[C@H](CO)[C@@H](O)[C@@H]2F)c(=O)nc1N`, the results for the EC50 in the assay with Human alphaherpesvirus 1 (Human alphaherpesvirus 1) and in the assay with Human alphaherpesvirus 2 (Human alphaherpesvirus 2) were 640 nM and 800 nM, respectively. Moreover, the IC50 in the assay with Lymphocytic cell line (setting [1]) was 800 nM.
As for `Cc1cn([C@@H]2O[C@H](CO)[C@@H](O)[C@@H]2F)c(=O)[nH]c1=O` [5-METHYL-2'-FLUOROARAURACIL], the EC50 in the assay with Human alphaherpesvirus 1 (Human alphaherpesvirus 1) and with Human alphaherpesvirus 2 (Human alphaherpesvirus 2) was 13 nM each time. The IC50 in the assay with Lymphocytic cell line (setting [1]) came to 1000 nM.
Regarding `Nc1nc(=O)n([C@@H]2O[C@H](CO)[C@@H](O)[C@@H]2Cl)cc1Br`, the EC50 with Human alphaherpesvirus 1 (Human alphaherpesvirus 1) and in the assay on Human alphaherpesvirus 2 (Human alphaherpesvirus 2) was more than 100000 nM in each case. For the same molecule, in the assay on Lymphocytic cell line (setting [1]), the IC50 is more than 100000 nM.
On to `Nc1ccn([C@@H]2O[C@H](CO)[C@@H](O)[C@@H]2Cl)c(=O)n1`, for which the results for the EC50 with Human alphaherpesvirus 1 (Human alphaherpesvirus 1) and with Human alphaherpesvirus 2 (Human alphaherpesvirus 2) were 110 nM and 3800 nM, respectively. For the same molecule, the IC50 in the assay on Lymphocytic cell line (setting [1]) was determined as 6 nM.

These data come from ChEMBL document CHEMBL1122430, “Nucleosides. 123. Synthesis of antiviral nucleosides: 5-substituted 1-(2-deoxy-2-halogeno-beta-D-arabinofuranosyl)cytosines and -uracils. Some structure-activity relationships” (1983).
